# Test results taken from ChEMBL document CHEMBL1138065, “Novel selective inhibitors of neutral endopeptidase for the treatment of female sexual arousal disorder. Synthesis and activity of functionalized glutaramides” (J Med Chem, 2006).
# Columns and labels:
# [1] = Lipophilicity, LogD at pH 7.4; assay type: physicochemical; conditions: buffer
# In short: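 Partition measured between 1-octanol and water at pH 7.4.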
# Rattus norvegicus [2] = test: Volume of distribution in female rat at 1 mg/kg, iv and po; assay type: ADME, organism-based; set-up: dose 1 mg/kg, route oral; conditions: in vivo
# In short: (§1)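 Jugular-vein-cannulated rats got 1 mg/kg iv (tail vein) or po (gavage). Blood (0.2 mL) was drawn via the catheter into heparin tubes up to 24 h post-dose. Plasma was acidified with phosphoric acid and frozen, then extracted on C18 cartridges. Samples were quantified by LC-MS-MS with positive-ion MRM. Values are mean ± SD of three animals.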
# Rattus norvegicus [3] = test: Volume of distribution in male rat at 1 mg/kg, iv and po; assay type: ADME, organism-based; set-up: dose 1 mg/kg, route oral; conditions: in vivo; in short: as §1
# [4] = Oral bioavailability in female rat at 1 mg/kg, iv and po; assay type: ADME, organism-based; conditions: in vivo; in short: as §1
# [5] = Cmax in male rat at 1 mg/kg, iv and po; assay type: ADME, organism-based; set-up: dose 1 mg/kg, route oral; conditions: in vivo; in short: as §1
# [6] = Tmax in female rat at 1 mg/kg, iv and po; assay type: ADME, organism-based; set-up: dose 1 mg/kg, route oral; conditions: in vivo; in short: as §1
# [7] = Half life in male rat at 1 mg/kg, iv and po; assay type: ADME, organism-based; set-up: dose 1 mg/kg, route oral; conditions: in vivo; in short: as §1
# [8] = Apparent permeability from basolateral to apical side of the Caco-2 cell membrane at pH 7.4 at 25 uM; assay type: ADME, cell-based; conditions: human, Caco-2, pH 7.4
# [9] = Oral bioavailability in male rat at 1 mg/kg, iv and po; assay type: ADME, organism-based; conditions: in vivo; in short: as §1
# [10] = Percent of unbound ligand in female rat at 1 mg/kg, iv and po; assay type: ADME, organism-based; set-up: dose 1 mg/kg, route oral; conditions: in vivo
# In short: (§2)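 Fraction unbound in rat plasma was measured at 1 µg/mL by equilibrium dialysis against isotonic Krebs-Ringer bicarbonate buffer, pH 7.4.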
# [11] = biological target: T1, Endothelin-converting enzyme 1 (Homo sapiens, UniProt P42892); test: Inhibition of human ECE1
# T1 sequence (P42892 whole entry): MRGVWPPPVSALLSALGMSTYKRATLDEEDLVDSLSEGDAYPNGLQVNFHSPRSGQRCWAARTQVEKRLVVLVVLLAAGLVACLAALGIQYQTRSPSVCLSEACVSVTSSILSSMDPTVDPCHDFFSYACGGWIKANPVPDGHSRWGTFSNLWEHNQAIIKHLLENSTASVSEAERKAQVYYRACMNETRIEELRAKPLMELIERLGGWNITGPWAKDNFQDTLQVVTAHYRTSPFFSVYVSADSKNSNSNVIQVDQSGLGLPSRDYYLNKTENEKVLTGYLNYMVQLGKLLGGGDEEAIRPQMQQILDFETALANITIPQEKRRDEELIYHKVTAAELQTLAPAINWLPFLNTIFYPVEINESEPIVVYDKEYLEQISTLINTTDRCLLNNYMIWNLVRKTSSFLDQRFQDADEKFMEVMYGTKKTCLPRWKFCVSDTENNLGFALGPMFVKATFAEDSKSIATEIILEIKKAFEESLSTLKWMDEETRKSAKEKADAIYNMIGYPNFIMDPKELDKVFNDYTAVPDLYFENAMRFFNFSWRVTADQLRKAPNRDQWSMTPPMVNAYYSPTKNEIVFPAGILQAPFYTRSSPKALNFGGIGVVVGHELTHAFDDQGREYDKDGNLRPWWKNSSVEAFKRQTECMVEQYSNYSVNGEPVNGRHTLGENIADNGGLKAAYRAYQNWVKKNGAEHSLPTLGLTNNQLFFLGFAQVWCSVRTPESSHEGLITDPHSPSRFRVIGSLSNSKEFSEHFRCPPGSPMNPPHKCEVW
# In short: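 Enzyme: recombinant human ECE-1 extracellular domain (aa 73-753), taken from the media of transiently transfected CHO cells. Assay in 100 mM HEPES-KOH pH 7.0/1% DMSO with 1 µM big ET-1, 1 h at 37 °C. Stopped with an equal volume of 10 mM EDTA. ET-1 formed was read by ELISA, with enzyme diluted to give OD ≈1.0. Inhibitors were tested at a range of concentrations as % inhibition.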
# Neprilysin [12] = biological target: T2, Neprilysin (Rattus norvegicus, UniProt P07861); test: Inhibition of rat NEP
# T2 sequence (P07861 whole entry): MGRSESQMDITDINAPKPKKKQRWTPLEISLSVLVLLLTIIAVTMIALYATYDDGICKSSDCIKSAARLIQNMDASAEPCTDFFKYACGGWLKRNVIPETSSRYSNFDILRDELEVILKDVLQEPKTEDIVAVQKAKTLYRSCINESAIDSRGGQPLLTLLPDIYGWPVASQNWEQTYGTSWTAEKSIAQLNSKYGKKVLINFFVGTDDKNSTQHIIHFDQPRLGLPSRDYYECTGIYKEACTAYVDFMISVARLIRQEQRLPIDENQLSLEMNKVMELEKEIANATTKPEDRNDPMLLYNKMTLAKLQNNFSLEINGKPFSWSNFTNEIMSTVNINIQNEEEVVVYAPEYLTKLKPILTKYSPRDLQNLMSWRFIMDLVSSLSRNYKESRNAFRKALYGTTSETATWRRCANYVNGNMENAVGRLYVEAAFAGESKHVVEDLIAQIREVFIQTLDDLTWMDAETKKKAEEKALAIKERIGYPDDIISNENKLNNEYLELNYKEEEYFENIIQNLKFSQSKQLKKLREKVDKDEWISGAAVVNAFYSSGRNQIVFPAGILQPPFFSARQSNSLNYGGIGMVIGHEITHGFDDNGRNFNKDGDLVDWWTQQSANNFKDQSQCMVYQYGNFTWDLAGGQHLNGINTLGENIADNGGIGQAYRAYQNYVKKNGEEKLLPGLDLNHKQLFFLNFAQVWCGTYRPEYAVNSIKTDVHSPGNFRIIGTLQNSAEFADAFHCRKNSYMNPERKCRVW
# In short: (§3)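 Fluorogenic substrate o-aminobenzoyl-D-Arg-Arg-Leu-ethylenediamine-2,4-dinitrophenyl in 50 mM Tris·Cl pH 7.4 (inhibitor dilutions with 4% DMSO). Enzyme was diluted to ≤10% conversion; incubation 1 h at 37 °C, stopped with phosphoramidon. 10-point half-log dilution series, duplicate points.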
# [13] = Half life in female rat at 1 mg/kg, iv and po; assay type: ADME, organism-based; set-up: dose 1 mg/kg, route oral; conditions: in vivo; in short: as §1
# [14] = Stability in rat liver microsome; assay type: ADME; conditions: liver microsomes, read-out: Stability
# Neprilysin [15] = biological target: T3, Neprilysin (Oryctolagus cuniculus, UniProt P08049); test: Inhibition of rabbit NEP; in short: as §3
# T3 sequence (P08049 whole entry): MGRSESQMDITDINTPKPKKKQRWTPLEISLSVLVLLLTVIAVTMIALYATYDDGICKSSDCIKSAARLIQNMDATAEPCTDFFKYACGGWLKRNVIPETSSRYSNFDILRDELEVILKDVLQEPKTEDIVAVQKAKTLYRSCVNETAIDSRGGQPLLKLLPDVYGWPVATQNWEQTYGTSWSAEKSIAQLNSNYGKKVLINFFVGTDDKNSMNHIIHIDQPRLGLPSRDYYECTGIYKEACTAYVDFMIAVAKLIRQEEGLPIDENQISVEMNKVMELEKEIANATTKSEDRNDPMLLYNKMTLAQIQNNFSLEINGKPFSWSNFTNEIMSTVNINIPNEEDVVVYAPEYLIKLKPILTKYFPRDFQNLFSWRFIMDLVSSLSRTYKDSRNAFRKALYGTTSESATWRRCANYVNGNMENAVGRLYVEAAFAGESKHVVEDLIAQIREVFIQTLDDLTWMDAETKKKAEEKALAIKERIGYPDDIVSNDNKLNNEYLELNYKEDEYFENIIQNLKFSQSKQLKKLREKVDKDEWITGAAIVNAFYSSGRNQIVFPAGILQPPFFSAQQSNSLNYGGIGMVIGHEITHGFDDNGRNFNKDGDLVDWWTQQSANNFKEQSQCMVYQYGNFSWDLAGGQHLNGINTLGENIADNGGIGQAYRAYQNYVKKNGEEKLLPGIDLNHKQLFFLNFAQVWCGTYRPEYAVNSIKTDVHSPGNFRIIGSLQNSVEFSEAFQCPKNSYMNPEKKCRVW
# [16] = Percent of unbound ligand in male rat at 1 mg/kg, iv and po; assay type: ADME, organism-based; set-up: dose 1 mg/kg, route oral; conditions: in vivo; in short: as §2
# [17] = Stability in human liver microsome at 1 uM in presence of 0.5 uM CYP; assay type: ADME; conditions: liver microsomes, read-out: Stability
# In short: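 Substrate disappearance in human liver microsomes, 1 µM compound, 0.5 µM CYP.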
# [18] = Cmax in female rat at 1 mg/kg, iv and po; assay type: ADME, organism-based; set-up: dose 1 mg/kg, route oral; conditions: in vivo; in short: as §1
# [19] = Apparent permeability from apical to basolateral side of the Caco-2 cell membrane at pH 7.4 at 25 uM; assay type: ADME, cell-based; conditions: human, Caco-2, pH 7.4
# [20] = Tmax in male rat at 1 mg/kg, iv and po; assay type: ADME, organism-based; set-up: dose 1 mg/kg, route oral; conditions: in vivo; in short: as §1
Compound,logD [1],Vdss (Rattus norvegicus [3]) [L/kg],Cmax [5] [ng/mL],half-life [7] [h],Papp B→A at 25 µM [8] [×10⁻⁶ cm/s],bioavailability [9] [%],IC50 [11] [µM],half-life at 1 µM [17] [h],Papp A→B at 25 µM [19] [×10⁻⁶ cm/s],Tmax [20] [h],further results
CCCC(CC1(C(=O)Nc2nnc(C)s2)CCCC1)C(=O)O (racemic),0.1,–,–,–,–,–,–,–,–,–,–
CCC[C@H](CC1(C(=O)Nc2nnc(CC)s2)CCCC1)C(=O)O,–,0.4,1180,1.7,14,103,> 3,> 2,9,1,Vdss (Rattus norvegicus [2]): 0.9 L/kg; bioavailability [4]: 131%; Tmax [6]: 1 h; Fu [10]: 13%; IC50 (Neprilysin [12]): 0.0143 µM; half-life [13]: 2.1 h; half-life [14]: > 2 h; IC50 (Neprilysin [15]): 0.0102 µM; Fu [16]: 10.6%; Cmax [18]: 1460 ng/mL
CCC[C@H](CC1(C(=O)NC2(CO)Cc3ccccc3C2)CCCC1)C(=O)O,–,4.7,233,1.5,10,144,> 3,1.03,6,0.25,half-life [14]: > 2 h; Fu [16]: 24.3%
CCC[C@@H](CC1(C(=O)NC2(CO)Cc3ccccc3C2)CCCC1)C(=O)O,–,–,–,–,–,–,> 3,–,–,–,–
CCC[C@H](CC1(C(=O)Nc2nnc(C)s2)CCCC1)C(=O)O,–,–,–,–,2,–,> 3,> 2,< 1,–,–
CCCC(CC1(C(=O)NC2(CO)Cc3ccccc3C2)CCCC1)C(=O)O (racemic),1.1,3.9,311,2,–,108,–,–,–,0.25,–
CCCC(CC1(C(=O)Nc2nnc(CC)s2)CCCC1)C(=O)O (racemic),0.5,–,–,–,–,–,–,–,–,–,–
CCC[C@@H](CC1(C(=O)Nc2nnc(CC)s2)CCCC1)C(=O)O,–,–,–,–,–,–,> 3,–,–,–,–
